18 compounds from ChEMBL document CHEMBL4823293, “Fragment-based lead discovery to identify novel inhibitors that target the ATP binding site of pyruvate dehydrogenase kinases” (Bioorg Med Chem, 2021) can be followed below.

Usually IC50 stands for the concentration at which inhibition is half-maximal. As a reminder, the inhibition is the percentage by which the read-out fell short of the control.

Test [1] concerns the target T1, [Pyruvate dehydrogenase (acetyl-transferring)] kinase isozyme 2, mitochondrial (Homo sapiens, UniProt Q15119). Put plainly: Inhibition of human PDHK2 co-complexed with porcine PDH using sodium pyruvate, coenzymeA and NAD as substrate preincubated with enzyme complex for 45 mins followed by ATP addition and then later incubated with substrate for 90 mins by absorption spectrophotometric assay.

For test [2], the target named is T2, [Pyruvate dehydrogenase (acetyl-transferring)] kinase isozyme 4, mitochondrial (Homo sapiens, UniProt Q16654). The test is described as follows: Inhibition of human PDHK4 co-complexed with porcine PDH using sodium pyruvate, coenzymeA and NAD as substrate preincubated with enzyme complex for 45 mins followed by ATP addition and then later incubated with substrate for 90 mins by absorption spectrophotometric assay.
Target sequence in this assay (Q16654 whole entry): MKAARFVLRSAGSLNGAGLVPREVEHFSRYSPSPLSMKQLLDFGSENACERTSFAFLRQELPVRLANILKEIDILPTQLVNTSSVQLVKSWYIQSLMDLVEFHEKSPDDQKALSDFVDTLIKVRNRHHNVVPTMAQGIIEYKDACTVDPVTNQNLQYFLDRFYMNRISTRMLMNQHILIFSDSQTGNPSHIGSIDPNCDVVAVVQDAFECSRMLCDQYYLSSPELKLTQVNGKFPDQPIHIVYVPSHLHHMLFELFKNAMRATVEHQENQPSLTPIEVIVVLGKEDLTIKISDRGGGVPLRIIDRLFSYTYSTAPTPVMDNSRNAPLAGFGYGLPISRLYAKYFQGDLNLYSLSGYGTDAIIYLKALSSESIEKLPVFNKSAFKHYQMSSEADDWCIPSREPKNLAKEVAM

Test [3] deals with T1, [Pyruvate dehydrogenase (acetyl-transferring)] kinase isozyme 2, mitochondrial. The test is described as follows: Inhibition of human PDHK2 assessed as reduction in acetyl-coenzymeA formation by RapidFire mass spectrometry. The method in brief:
(§1)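 PDHK reaction read through downstream PDH product. Reaction mix diluted 25-fold in 0.1% formic acid. Acetyl-CoA captured on graphitic carbon SPE (5 mM ammonium acetate pH 10.0), eluted with buffer/acetonitrile/acetone 50:25:25. […] MRM at 808/79 and 808/408; peak AUC quantified, ATP signal confirming each injection.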

Test [4] has as its target T2, [Pyruvate dehydrogenase (acetyl-transferring)] kinase isozyme 4, mitochondrial. The test is described as follows: Inhibition of human PDHK4 assessed as reduction in acetyl-coenzymeA formation by RapidFire mass spectrometry. In outline: as §1
Target sequence in this assay (Q16654 whole entry): as above
Test [5] shares this target. Put plainly: Inhibition of human PDHK4 assessed as reduction in acetyl-coenzymeA formation at IC50 by RapidFire mass spectrometry relative to control. In outline: as §1
Target sequence in this assay (Q16654 whole entry, looked up): as the sequence (Q16654 whole entry) above
Test [6] addresses [Pyruvate dehydrogenase (acetyl-transferring)] kinase isozyme 1, mitochondrial (Homo sapiens, UniProt Q15118). The test is described as follows: Inhibition of human PDHK1 co-complexed with porcine PDH using sodium pyruvate, coenzymeA and NAD as substrate preincubated with enzyme complex for 45 mins followed by ATP addition and then later incubated with substrate for 90 mins by absorption spectrophotometric assay. In outline:
(§2)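 Recombinant human PDHK mixed with porcine PDH complex, held overnight at 4 °C to form PDH/PDHK complex. Inhibitor plus 0.3 or 10 µM ATP, 45 min at room temperature. Then 5.0 mM CoA, 5.0 mM pyruvate, 12 mM NAD added, 90 min at room temperature. NADH A340 taken before and after; IC50 from Hill-type curve fit against 0% and 100% activity controls.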

The target of test [7] is [Pyruvate dehydrogenase (acetyl-transferring)] kinase isozyme 3, mitochondrial (Homo sapiens, UniProt Q15120). The test is described as follows: Inhibition of human PDHK3 co-complexed with porcine PDH using sodium pyruvate, coenzymeA and NAD as substrate preincubated with enzyme complex for 45 mins followed by ATP addition and then later incubated with substrate for 90 mins by absorption spectrophotometric assay. The method in brief:
as §2

For test [8], the target named is Heat shock protein HSP90 (Homo sapiens) (UniProt P07900+P08238). Put plainly: Inhibition of HSP90 (unknown origin) at 30 uM using labelled geldanamycin by fluorescence polarization assay. The test is classed as protein assay. The method in brief: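 Competitive fluorescence polarization with labelled geldanamycin probe, run as a commercial HSP90 assay kit; read as percent inhibition at a single concentration.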
On the technique in general: Polarisation of emitted light reports the rotation of a fluorescent probe.

Test [9] deals with T3, Branched-chain alpha-ketoacid dehydrogenase kinase (Homo sapiens, UniProt O14874). The test is described as follows: Inhibition of human recombinant BCKDK at 500 uM incubated for 60 mins by ADP-Glo kinase assay. The method in brief:
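Human recombinant BCKDK with inhibitor and 0.2 µM ATP, 60 min at 37 °C. ADP-Glo reagent 40 min at room temperature to stop and deplete ATP, then detection reagent 40 min to convert ADP to ATP; luminescence read.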
(In general: In ADP-Glo the light output rises with the ADP produced.)

For test [10], the target named is Serine/threonine-protein kinase mTOR (Homo sapiens) (UniProt P42345). Put plainly: Inhibition of human partial length wild type mTOR (L1382 to W2549 residues) expressed in mammalian expression system at 10 uM by KINOMEscan analysis. The method in brief: (§3)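 Competition-binding KINOMEscan service panel of 59 kinases; percent inhibition at 10 µM.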
For test [11], the target named is Microtubule-associated serine/threonine-protein kinase 1 (Homo sapiens) (UniProt Q9Y2H9). Put plainly: Inhibition of human partial length wild type MAST1 (S346 to V730 residues) expressed in mammalian expression system at 10 uM by KINOMEscan analysis. In outline:
as §3

For test [12], the target named is T3, Branched-chain alpha-ketoacid dehydrogenase kinase. Put plainly: Inhibition of human recombinant BCKDK incubated for 60 mins by ADP-Glo kinase assay.

Chain of Microtubule-associated serine/threonine-protein kinase 1 (Homo sapiens) (Q9Y2H9 whole entry, looked up, the tested form may be a part): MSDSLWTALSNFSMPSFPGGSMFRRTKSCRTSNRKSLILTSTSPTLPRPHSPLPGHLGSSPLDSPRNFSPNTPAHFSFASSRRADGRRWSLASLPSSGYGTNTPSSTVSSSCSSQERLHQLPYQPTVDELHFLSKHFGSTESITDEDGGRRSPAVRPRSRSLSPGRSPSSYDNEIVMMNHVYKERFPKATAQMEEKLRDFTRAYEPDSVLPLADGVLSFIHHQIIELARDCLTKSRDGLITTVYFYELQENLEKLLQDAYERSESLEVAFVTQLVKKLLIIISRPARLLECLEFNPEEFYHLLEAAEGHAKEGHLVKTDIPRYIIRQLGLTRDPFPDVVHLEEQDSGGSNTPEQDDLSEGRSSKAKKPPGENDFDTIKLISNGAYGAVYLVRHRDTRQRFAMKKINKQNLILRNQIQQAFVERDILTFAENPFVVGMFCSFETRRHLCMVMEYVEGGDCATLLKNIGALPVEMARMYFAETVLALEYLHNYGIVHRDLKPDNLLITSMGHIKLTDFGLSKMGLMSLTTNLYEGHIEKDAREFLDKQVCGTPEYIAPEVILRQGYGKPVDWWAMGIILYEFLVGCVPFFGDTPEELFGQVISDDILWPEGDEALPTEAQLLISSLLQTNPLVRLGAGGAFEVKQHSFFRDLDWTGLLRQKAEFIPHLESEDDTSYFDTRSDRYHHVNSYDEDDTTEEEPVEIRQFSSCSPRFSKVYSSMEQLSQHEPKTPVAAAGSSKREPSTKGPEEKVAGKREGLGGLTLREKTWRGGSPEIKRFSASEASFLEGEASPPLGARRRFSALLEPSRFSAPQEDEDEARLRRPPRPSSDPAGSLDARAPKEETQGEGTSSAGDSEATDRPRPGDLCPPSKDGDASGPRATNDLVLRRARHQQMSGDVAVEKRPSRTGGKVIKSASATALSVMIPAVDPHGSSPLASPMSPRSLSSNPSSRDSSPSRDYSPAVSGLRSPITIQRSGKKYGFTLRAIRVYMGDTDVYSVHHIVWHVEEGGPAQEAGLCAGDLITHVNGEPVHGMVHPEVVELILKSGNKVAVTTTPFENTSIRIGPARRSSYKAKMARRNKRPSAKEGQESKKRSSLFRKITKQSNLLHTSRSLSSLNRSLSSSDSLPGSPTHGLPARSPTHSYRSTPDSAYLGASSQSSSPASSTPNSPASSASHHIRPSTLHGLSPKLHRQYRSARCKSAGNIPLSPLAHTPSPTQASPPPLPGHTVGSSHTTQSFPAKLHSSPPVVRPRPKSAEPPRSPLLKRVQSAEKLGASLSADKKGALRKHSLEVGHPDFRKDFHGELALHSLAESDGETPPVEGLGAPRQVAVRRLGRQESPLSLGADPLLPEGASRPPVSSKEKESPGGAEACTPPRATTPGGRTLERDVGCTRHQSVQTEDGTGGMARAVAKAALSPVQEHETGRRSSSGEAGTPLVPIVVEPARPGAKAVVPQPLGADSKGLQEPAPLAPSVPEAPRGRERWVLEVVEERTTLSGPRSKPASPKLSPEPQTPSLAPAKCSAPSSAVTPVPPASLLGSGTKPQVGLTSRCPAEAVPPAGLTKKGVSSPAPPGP
Chain of [Pyruvate dehydrogenase (acetyl-transferring)] kinase isozyme 3, mitochondrial (Q15120 whole entry): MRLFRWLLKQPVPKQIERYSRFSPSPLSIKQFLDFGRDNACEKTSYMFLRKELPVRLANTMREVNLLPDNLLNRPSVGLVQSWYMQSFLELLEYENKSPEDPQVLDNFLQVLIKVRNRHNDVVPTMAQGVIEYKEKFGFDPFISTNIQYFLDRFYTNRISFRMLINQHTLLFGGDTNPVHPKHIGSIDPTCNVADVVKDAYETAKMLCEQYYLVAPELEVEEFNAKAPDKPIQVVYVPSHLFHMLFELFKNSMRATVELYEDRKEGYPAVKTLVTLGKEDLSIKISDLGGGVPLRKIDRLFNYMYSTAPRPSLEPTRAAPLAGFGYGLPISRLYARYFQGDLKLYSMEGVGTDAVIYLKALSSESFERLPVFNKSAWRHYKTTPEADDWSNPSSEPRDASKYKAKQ
Chain of [Pyruvate dehydrogenase (acetyl-transferring)] kinase isozyme 1, mitochondrial (Q15118 whole entry): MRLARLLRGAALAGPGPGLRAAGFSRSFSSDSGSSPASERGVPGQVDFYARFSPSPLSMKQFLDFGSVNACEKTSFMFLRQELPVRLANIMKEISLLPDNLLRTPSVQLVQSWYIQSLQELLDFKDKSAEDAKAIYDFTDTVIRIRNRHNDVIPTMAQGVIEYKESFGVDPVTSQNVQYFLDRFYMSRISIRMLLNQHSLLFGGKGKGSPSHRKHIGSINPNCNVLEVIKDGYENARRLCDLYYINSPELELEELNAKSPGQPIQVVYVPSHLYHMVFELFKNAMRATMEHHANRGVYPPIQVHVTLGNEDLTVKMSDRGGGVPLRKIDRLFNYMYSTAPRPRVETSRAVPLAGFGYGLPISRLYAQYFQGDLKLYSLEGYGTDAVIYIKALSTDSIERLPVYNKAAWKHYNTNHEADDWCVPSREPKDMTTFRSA

Turning to `CCCc1[nH]c2nc(C)ncc2c1C#N`, the IC50 in test [1] and in test [2] was > 30 µM throughout.
For `CNC(=O)c1[nH]c2nc(C)nc(Cl)c2c1C`, the IC50 is 42.8 µM in test [1] and > 100 µM in test [2].
The matching figures for `CCCc1[nH]c2nc(C)nc(Cl)c2c1C`: 9.9 µM and > 30 µM.
The corresponding values for `CC1(C)C(=O)Nc2c(N)cccc21` are > 300 µM and > 300 µM.
With `O=C1Cc2ccccc2N1` [OXINDOLE], the concentration for half-maximal inhibition (IC50) in test [3] is 958 µM; in [4], > 2000 µM. Further, the inhibition in [5] came out at 29%.
Take `CNc1cccc2c1NC(=O)C2(C)C`: the IC50 in [1] was determined as 0.59 µM; in test [2], 12.8 µM; in test [6] it was 0.37 µM; in test [7], 8.4 µM. In addition, the inhibition was found to be 3.2% in [8], 14% in [9], 58% in test [10] and 60% in test [11].
For `Cc1cnc2[nH]c3c(C4CC4)cccc3c2n1`, the IC50 in test [1] was 0.71 µM; in [2] it was 5.9 µM; in [12] it was > 300 µM.
In the case of `COC(=O)c1ccc(O)cc1O` [METHYL 2,4-DIHYDROXYBENZOATE], the IC50 in [3] turned out to be 192 µM; in test [4] it was 345 µM.
For the compound `C/C=C/c1[nH]c2nc(C)nc(Cl)c2c1Cl`, the IC50 in test [1] is 1.5 µM; in test [2] it was 8 µM.
For `CCc1cccc2c1NC(=O)C2(C)C`, the IC50 in [1] is 11 µM; in test [2], > 300 µM.
The corresponding values for `CCCc1[nH]c2nc(C)ncc2c1C` are 14.7 µM and > 30 µM.
The corresponding values for `Cc1cnc2[nH]c3c(C4CC4)cccc3c2c1` are 2 µM and 12 µM.
Regarding `CNC(=O)c1[nH]c2nc(C)nc(Cl)c2c1Br`, the IC50 in [1] and in test [2] was > 30 µM each time.
Consider `c1cnc2[nH]c3c(C4CC4)cccc3c2c1`, for which the IC50 in test [1] was 3.5 µM; in [2], > 300 µM.
The corresponding values for `CCCc1[nH]c2nc(C)ncc2c1Br` are 2.2 µM and 12.4 µM.
As for `CC1(C)C(=O)Nc2ccccc21`, the IC50 was 50.2 µM in test [3], 890 µM in [4], 279 µM in test [1] and > 300 µM in test [2].
Regarding `CC1(C)C(=O)Nc2c(C3CC3)cccc21`, the figures for the IC50 in test [1] and in test [2] were 4.9 µM and 43.6 µM, respectively.
The corresponding values for `CCCc1[nH]c2nc(C)ncc2c1Cl` are 1.8 µM and 11 µM.
